Measurements from paper PMC2873069 (The journal of maternal-fetal & neonatal medicine : the …, 2010).
Entries after “also recorded” stand apart in the source; their conditions may differ. Where two headings read alike, the source gives them in different places. One block for each molecule: values may come before it.

Key:
[1] = tested on: term human placental lobule; assay type: in vitro ADME; conditions: for fetal/maternal concentration ratio: HSA 30 mg/ml
[2] = cited from earlier work
[3] = tested on: perfused placental tissue; test: Effect of bupropion on placental tissue viability; set-up: species or system human; conditions: for effect on placental viability and functional parameters: 150 ng/ml and 450 ng/ml bupropion
[4] = cited from earlier work; for pharmacologic activity: hepatic metabolites
[5] = tested on: placental tissue enzymes; test: Metabolism of bupropion by placental tissue during perfusion; conditions: end of 4 hours of perfusion
[6] = assay type: physicochemical
Procedure, shortened: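 Test compound as the [3H] form recirculated for 4 h through the closed perfusion circuit (glassware, teflon tubing, tygon peristaltic-pump tubing) without placenta, in M199 with dextran 40, heparin, gentamicin, sulfamethoxazole and trimethoprim at 37 °C. Run without and with human serum albumin at 30 mg/mL. Loss of radiolabel from the medium was tracked over 4 h.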

[7] = bupropion 150 ng/mL, 4 hours of perfusion
[8] = bupropion 450 ng/mL, 4 hours of perfusion
[9] = end of 4-hour perfusion, independent of initial concentration

Molecule: Cc1cc(=O)n(-c2ccccc2)n1C [AP, antipyrine]
transplacental transfer to the fetal circuit ([1]; antipyrine 20 μg/mL co-transfused marker, 4 hours): approximately 50%
binding to plasma proteins and human serum albumin [2]: minimal binding

decline in concentration in the maternal circuit (shape) ([1]; 150 ng/ml, 4 hours): biphasic
time at which equilibrium was achieved in the fetal circuit ([1]; 150 ng/ml, from time 0): 180 min
fetal circuit concentration as % of initial concentration ([1]; 450 ng/ml, end of 4 hours): 23 ± 2%
fetal/maternal concentration ratio ([1]; bupropion 150 ng/ml in maternal circuit, end of 4-hour perfusion): 1.07 ± 0.22
fetal/maternal concentration ratio ([1]; bupropion 450 ng/ml in maternal circuit, end of 4-hour perfusion): 1.00 ± 0.14
fraction of drug remaining in the maternal circuit [1, 9]: 32 ± 5%
fraction of drug retained by placental tissue [1, 9]: 48 ± 6%
concentration in the fetal circuit at the end of the experiment ([1]; initial maternal concentration 150 ng/ml, 4 hours): 35 ± 4 ng/mL
concentration in the fetal circuit at the end of the experiment ([1]; initial maternal concentration 450 ng/ml, 4 hours): 104 ng/mL
Molecule: CC(NC(C)(C)C)C(=O)c1cccc(Cl)c1 (centres unmarked) [bupropion]
effect on placental viability and functional parameters [3]: did not affect; also recorded: do not adversely affect
O2 consumption, % of control period [3, 7]: 114 ± 37%
O2 consumption, experimental period [3, 7]: 6.6 ± 1.6 mL/min/kg
O2 transfer, % control period [3, 7]: 56 ± 21%
O2 transfer, experimental period [3, 7]: 0.22 ± 0.1 mL/min/kg
O2 consumption, % of control period [3, 8]: 98 + 38%
O2 consumption, experimental period [3, 8]: 3.7 + 1.2 mL/min kg
O2 transfer, % control period [3, 8]: 43 + 16%
release of hCG at the end of the experimental period (control period = 100%) ([3]; bupropion transfused in presence of HSA): 94 ± 12%
octanol/water partition coefficient ([2]; no reference given): 3.21
pKa ([2]; no reference given): 7.6

Molecule: CC(NC(C)(C)C)C(O)c1cccc(Cl)c1 (centres unmarked) [erythrohydrobupropion]
pharmacologic activity [4]: very low activity

Molecule: C[C@H]1NC(C)(C)CO[C@]1(O)c1cccc(Cl)c1 [hydroxybupropion]
pharmacologic activity relative to the parent compound ([4]; hepatic metabolite): ~50%

Molecule: C[C@H](NC(C)(C)C)[C@@H](O)c1cccc(Cl)c1 [threohydrobupropion]
ratio of metabolite to parent drug in placental tissue [5]: 0.06
ratio of metabolite to parent drug in the fetal circuit [5]: 0.07
ratio of metabolite to parent drug in the maternal circuit [5]: 0.08
pharmacologic activity [4]: very low activity
effect on placental viability and functional parameters [3]: do not adversely affect

Molecule: [^3H]-bupropion
binding to glassware and teflon tubing ([6]; 4 hours recirculation in absence of placenta): negligible
decline of initial amount in the medium ([6]; 4 hours recirculation in absence of placenta, no HSA): 40%
reduction of binding to tygon tubing ([6]; after addition of 30 mg/mL HSA to the perfusion medium): 25%
